These results are taken from ChEMBL document CHEMBL1138667, “Phenylguanidines as selective nonpeptide melanocortin-5 receptor antagonists” (J Med Chem, 2004).

SMILES strings stand for the structures.

In experiment [1] the target is T1, Melanocortin receptor 4 (Homo sapiens, UniProt P32245). The experiment is described as follows: Intrinsic activity as percentage of maximal melanocortin receptor 4 related cAMP production relative to alpha-MSH. Format: functional. Background: cAMP levels reflect the balance of adenylyl cyclase and phosphodiesterase activity.
For experiment [2], the target named is T2, Melanocyte-stimulating hormone receptor (Homo sapiens, UniProt Q01726). The experiment is described as follows: Percentage inhibition of human melanocortin 1 receptor at 10 uM.
Target sequence in this assay (Q01726 whole entry, looked up): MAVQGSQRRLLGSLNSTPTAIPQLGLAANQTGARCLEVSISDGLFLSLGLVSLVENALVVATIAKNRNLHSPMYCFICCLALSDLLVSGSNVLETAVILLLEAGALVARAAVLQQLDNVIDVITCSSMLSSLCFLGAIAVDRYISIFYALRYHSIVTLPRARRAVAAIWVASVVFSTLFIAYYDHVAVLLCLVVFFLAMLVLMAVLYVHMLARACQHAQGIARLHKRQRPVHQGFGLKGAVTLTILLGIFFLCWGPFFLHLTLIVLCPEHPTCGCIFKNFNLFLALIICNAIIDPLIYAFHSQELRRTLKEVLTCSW
Experiment [3] deals with T3, Melanocortin receptor 5 (Homo sapiens, UniProt P33032). The experiment is described as follows: Inhibition of [125I]NDP-MSH binding to human Melanocortin 5 receptor expressed in HEK293 cells. It is filed as cell-based. Put shortly:
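Competitive binding on membranes from HEK293 cells stably expressing human MC5 receptor, with [125I]NDP-MSH as the radioligand. Inhibition of radioligand binding was measured and Ki derived from more than 3 determinations.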

For experiment [4], the target named is Melanocortin receptor 3 (Homo sapiens, UniProt P41968). The experiment is described as follows: Binding affinity for human melanocortin 3 receptor. Put shortly:
(§1)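 Human MC1, MC3 or MC4 receptor expressed in HEK293 cells. Membranes bearing each receptor were used in a competitive binding assay measuring inhibition of [125I]NDP-MSH binding, with inhibition curves generated.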

The target of experiment [5] is T1, Melanocortin receptor 4. The experiment is described as follows: Binding affinity for human melanocortin 4 receptor. Put shortly:
as §1

The target in experiment [6] is T2, Melanocyte-stimulating hormone receptor. The experiment is described as follows: Binding affinity for human melanocortin 1 receptor. Put shortly: as §1
Target sequence in this assay (Q01726 whole entry): as the sequence (Q01726 whole entry, looked up) above
Experiment [7] has as its target T3, Melanocortin receptor 5. The experiment is described as follows: Inhibition of human Melanocortin 5 receptor.

T1 sequence (P32245 whole entry): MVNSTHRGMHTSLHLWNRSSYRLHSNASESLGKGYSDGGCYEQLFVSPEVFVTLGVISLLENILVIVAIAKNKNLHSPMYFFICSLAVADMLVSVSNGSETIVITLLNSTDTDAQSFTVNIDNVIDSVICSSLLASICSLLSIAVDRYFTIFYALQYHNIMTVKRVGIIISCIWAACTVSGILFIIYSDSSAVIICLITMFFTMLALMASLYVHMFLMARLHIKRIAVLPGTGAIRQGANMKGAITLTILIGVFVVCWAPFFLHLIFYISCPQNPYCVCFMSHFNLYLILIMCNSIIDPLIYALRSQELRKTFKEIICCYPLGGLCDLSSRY
T3 sequence (P33032 whole entry): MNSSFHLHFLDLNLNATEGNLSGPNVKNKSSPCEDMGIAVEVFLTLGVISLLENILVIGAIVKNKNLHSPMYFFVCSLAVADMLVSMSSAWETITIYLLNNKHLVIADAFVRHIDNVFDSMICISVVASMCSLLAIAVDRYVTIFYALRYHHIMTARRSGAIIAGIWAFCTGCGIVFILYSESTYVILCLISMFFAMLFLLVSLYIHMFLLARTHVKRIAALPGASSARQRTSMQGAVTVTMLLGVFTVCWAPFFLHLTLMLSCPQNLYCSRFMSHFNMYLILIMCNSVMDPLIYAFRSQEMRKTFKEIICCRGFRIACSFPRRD
Melanocortin receptor 3, sequence (P41968 whole entry): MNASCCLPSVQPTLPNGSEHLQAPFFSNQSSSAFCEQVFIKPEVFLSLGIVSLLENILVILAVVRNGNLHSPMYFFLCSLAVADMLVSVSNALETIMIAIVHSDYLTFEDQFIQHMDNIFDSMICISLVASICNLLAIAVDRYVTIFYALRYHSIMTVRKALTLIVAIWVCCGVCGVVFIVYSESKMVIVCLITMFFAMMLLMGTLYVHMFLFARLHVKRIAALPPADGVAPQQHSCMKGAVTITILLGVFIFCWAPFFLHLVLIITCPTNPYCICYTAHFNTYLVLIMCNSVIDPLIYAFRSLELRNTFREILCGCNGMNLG

In experiment [1], `CC1CN(/C(=N/c2ccc(C(=O)NCCc3ccc(Cl)cc3Cl)cc2)NC2CCCCC2)CC(C)N1` (stereo not given) showed an IA of 76%. In addition, the inhibition (commonly the drop in the measured response relative to a control, in per cent) in experiment [2] came out at 23%.

`O=C(NCCc1ccc(Cl)cc1Cl)c1ccc(NC(=NC2CCCCC2)N2CCN(c3ncccn3)CC2)cc1`: the Ki (usually the equilibrium dissociation constant of an inhibitor or competing ligand from its target) in experiment [3] came to 305 nM.

For the compound `O=C(NCCc1ccc(Cl)cc1Cl)c1ccc(NC(=NC2CCCCC2)N2CCC(N3CCCC3)CC2)cc1`, the inhibition constant (Ki) in experiment [3] was 77 nM.

As for `O=C(NCCc1ccc(Cl)cc1Cl)c1ccc(NC(=NC2CCCCC2)N2CCNCC2)cc1`, the Ki in experiment [4] came out at 2200 nM; in experiment [5] it was 650 nM; in experiment [6], 400 nM; in experiment [3], 18 nM. Inhibition in experiment [7] was half-maximal at 460 nM (IC50).

On to `O=C(NCCc1ccc(Cl)cc1Cl)c1ccc(NC(=NC2CCCCC2)N2CCN(Cc3ccccc3)CC2)cc1`, for which affinity in experiment [3] was put at a Ki of 44 nM.

Consider `CC(C)(N)C/N=C(\Nc1ccc(C(=O)NCCc2ccc(Cl)cc2Cl)cc1)NC1CCCCC1`, for which the IA in experiment [1] was 45%. The inhibition in experiment [2] stood at 27%. The figures for the Ki in experiment [4], in experiment [5] and in experiment [3] were 2400 nM, 1300 nM and 5.3 nM, respectively. For the same compound, half-maximal inhibition in experiment [7] (IC50) was put at 530 nM.

As to `CC1C(=O)NCCN1C(=NC1CCCCC1)Nc1ccc(C(=O)NCCc2ccc(Cl)cc2Cl)cc1` (stereo not given), affinity in experiment [3] was put at a Ki of 1050 nM.

The compound `Cc1ccc(C)c(N2CCN(C(=NC3CCCCC3)Nc3ccc(C(=O)NCCc4ccc(Cl)cc4Cl)cc3)CC2)c1` came in with a Ki in experiment [3] of 1760 nM.

Turning to `NC1CCN(C(=NC2CCCCC2)Nc2ccc(C(=O)NCCc3ccc(Cl)cc3Cl)cc2)CC1`, the Ki in experiment [3] amounted to 230 nM.

In the case of `C[C@H]1CN(/C(=N/c2ccc(C(=O)NCCc3ccc(Cl)cc3Cl)cc2)NC2CCCCC2)CCN1`, in experiment [1], the IA is 65%. In experiment [2], this compound displayed an inhibition of 29%. For the same compound, the values for the Ki in experiment [4], in experiment [5] and in experiment [3] were 2800 nM, 580 nM and 21 nM, respectively. The midpoint of inhibition in experiment [7], the IC50, lay at 380 nM.

Take `O=C(NCCc1ccc(Cl)cc1Cl)c1ccc(N/C(=N/C2CCCCC2)N2CCNCC2)cc1`: the IA in experiment [1] is 28%.

In the case of `C[C@@H]1CN[C@@H](C)CN1/C(=N/c1ccc(C(=O)NCCc2ccc(Cl)cc2Cl)cc1)NC1CCCCC1`, the Ki amounted to 2800 nM in experiment [4], 840 nM in experiment [5], 360 nM in experiment [6] and 5.9 nM in experiment [3]. Besides, inhibition in experiment [7] was half-maximal at 380 nM (IC50).

As to `CC1CC(C)CN(C(=NC2CCCCC2)Nc2ccc(C(=O)NCCc3ccc(Cl)cc3Cl)cc2)C1` (stereo not given), the Ki in experiment [3] came to 144 nM.

In experiment [3], `O=C(NCCc1ccc(Cl)cc1Cl)c1ccc(NC(=NC2CCCCC2)N2CCN(c3ccccc3)CC2)cc1` yielded a Ki of 290 nM.

`CC1CN(C(=NC2CCCCC2)Nc2ccc(C(=O)NCCc3ccc(Cl)cc3Cl)cc2)CC(C)N1` (stereo not given): the values for the Ki in experiment [4], in experiment [5] and in experiment [3] were 3900 nM, 590 nM and 11 nM, respectively. Moreover, the IC50 (usually the midpoint of a concentration-inhibition curve) in experiment [7] came to 89 nM.

As for `CC1CN(C(=NC2CCCCC2)Nc2ccc(C(=O)NCCc3ccc(Cl)cc3Cl)cc2)CC(C)O1` (stereo not given), the affinity in experiment [3], expressed as Ki, was 350 nM.

For `C[C@@H]1CN(/C(=N/c2ccc(C(=O)NCCc3ccc(Cl)cc3Cl)cc2)NC2CCCCC2)CCN1`, the IA in experiment [1] came out at 37%. For the same compound, the inhibition in experiment [2] came out at 25%.

For the compound `C[C@@H]1CN(C(=NC2CCCCC2)Nc2ccc(C(=O)NCCc3ccc(Cl)cc3Cl)cc2)CCN1`, the results for the Ki in experiment [4], in experiment [5] and in experiment [3] were 3500 nM, 840 nM and 2.1 nM, respectively. The midpoint of inhibition in experiment [7], the IC50, lay at 70 nM.

In experiment [1], `CNC1CCN(/C(=N/c2ccc(C(=O)NCCc3ccc(Cl)cc3Cl)cc2)NC2CCCCC2)C1` (stereo not given) returned an IA of 36%. The same compound registered an inhibition in experiment [2] of 27%. For the same compound, the figures for the Ki in experiment [4], in experiment [5] and in experiment [3] were 2300 nM, 1400 nM and 36 nM, respectively. In experiment [7], it took 630 nM to reach half-maximal inhibition (IC50).

As for `O=C(NCCc1ccc(Cl)cc1Cl)c1ccc(N/C(=N\C2CCNC2)NC2CCCCC2)cc1` (stereo not given), the Ki in experiment [4] was determined as 2500 nM; in experiment [5], 1500 nM; in experiment [6] it was 1900 nM; in experiment [3] it was 26 nM. Also, half-maximal inhibition in experiment [7] (IC50) was put at 530 nM.

In the case of `CN(/C(=N/c1ccc(C(=O)NCCc2ccc(Cl)cc2Cl)cc1)NC1CCCCC1)C1CCCCC1`, the Ki in experiment [3] was 91 nM.

Compound `O=C1CN(C(=NC2CCCCC2)Nc2ccc(C(=O)NCCc3ccc(Cl)cc3Cl)cc2)CCN1` yielded a Ki in experiment [3] of 560 nM.

`O=C(NCCc1ccc(Cl)cc1Cl)c1ccc(NC(=NC2CCCCC2)NCc2cc(F)cc(F)c2)cc1` displayed a Ki in experiment [3] of 70 nM.

As to `CN1CCN(/C(=N/c2ccc(C(=O)NCCc3ccc(Cl)cc3Cl)cc2)NC2CCCCC2)CC1`, in experiment [3], the Ki worked out at 50 nM.

As to `CCCN(CCC)/C(=N/c1ccc(C(=O)NCCc2ccc(Cl)cc2Cl)cc1)NC1CCCCC1`, the affinity in experiment [3], expressed as Ki, was 360 nM.
